From PubChem BioAssay
Hits are enriched below; roughly 4.2% of the tested compounds scored in any of these assays.
hERG protect – shields human hERG channel from block by proarrhythmic agents | Q12809 | CHO-hERG, FluxOR thallium flux, dofetilide IC70 present | activation (rescue from dofetilide block), less the hit threshold, % at 10 µM | actives 0.51% (n = 310,000) | AID 1511;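 active = activation above the mean of controls blocked by dofetilide plus 5 SD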;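 note: thallium influx through hERG after potassium depolarization seen as dye fluorescence rise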
Cl transport mod – KCC2 (human) Cl- transport modulation. Q9H2X9. actives 2.2% (n = 190,000). B-score of Tl+ flux slope (higher = more flux/activation; lower = inhibition) at 10 µM. KCC2 cells, thallium flux FluoZin-2 fluorescence;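 active = thallium flux slope and its plate-corrected score both differing from the plate sample mean at a set confidence after two filtering rounds, in either direction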;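 note: slope of fluorescence scaled to starting intensity during 10 to 20 s after thallium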
Target sequence (Q9H2X9 whole entry, looked up): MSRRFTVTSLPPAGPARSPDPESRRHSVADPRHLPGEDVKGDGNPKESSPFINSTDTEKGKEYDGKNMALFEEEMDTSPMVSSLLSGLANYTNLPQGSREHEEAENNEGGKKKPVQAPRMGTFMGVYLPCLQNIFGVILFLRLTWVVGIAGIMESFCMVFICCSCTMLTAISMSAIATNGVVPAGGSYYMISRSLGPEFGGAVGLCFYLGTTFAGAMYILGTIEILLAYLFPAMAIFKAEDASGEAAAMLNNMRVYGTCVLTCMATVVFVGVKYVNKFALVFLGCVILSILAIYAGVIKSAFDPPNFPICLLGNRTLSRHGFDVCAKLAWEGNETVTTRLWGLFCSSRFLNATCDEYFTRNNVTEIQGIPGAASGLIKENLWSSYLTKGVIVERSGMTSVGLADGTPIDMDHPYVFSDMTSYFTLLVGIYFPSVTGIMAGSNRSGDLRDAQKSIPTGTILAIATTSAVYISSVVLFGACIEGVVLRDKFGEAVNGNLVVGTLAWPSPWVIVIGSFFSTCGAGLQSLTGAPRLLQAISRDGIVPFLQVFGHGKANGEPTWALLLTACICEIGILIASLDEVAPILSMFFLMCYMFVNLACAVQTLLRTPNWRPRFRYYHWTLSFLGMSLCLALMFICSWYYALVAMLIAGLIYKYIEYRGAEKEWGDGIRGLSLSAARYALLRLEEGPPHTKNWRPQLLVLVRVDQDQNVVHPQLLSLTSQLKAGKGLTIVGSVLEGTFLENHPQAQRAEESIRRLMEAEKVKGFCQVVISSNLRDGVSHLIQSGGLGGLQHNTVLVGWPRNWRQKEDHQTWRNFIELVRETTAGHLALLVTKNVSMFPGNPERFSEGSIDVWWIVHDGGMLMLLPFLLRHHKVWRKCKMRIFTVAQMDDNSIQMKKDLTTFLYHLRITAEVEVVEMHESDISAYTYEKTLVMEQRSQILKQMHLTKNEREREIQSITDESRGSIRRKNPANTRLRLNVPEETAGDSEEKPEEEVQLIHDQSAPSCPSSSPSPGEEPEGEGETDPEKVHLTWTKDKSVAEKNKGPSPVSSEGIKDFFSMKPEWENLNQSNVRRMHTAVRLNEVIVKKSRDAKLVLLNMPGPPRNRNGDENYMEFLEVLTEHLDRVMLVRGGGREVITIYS
SUMO Mot1 rescue – blocks SUMOylation pathway, rescuing yeast Mot1-301 growth; S. cerevisiae Mot1-301 growth rescue, ATP luminescence, 38.5C; percent above DMSO median, 100 means doubled; growth rescue, % at 18.8 µM; actives 1% (n = 320,000);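 active = every valid replicate shows activation above 250% relative to neutral control wells; inactive = the rest, any valid replicate at or below 250%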
AI-2 QS mod – Vibrio harveyi AI-2 quorum sensing modulation; actives 0.4% (n = 300,000); activity change, % at 7.5 µM; Vibrio harveyi JMH597 AI-2 luminescence/OD600 ratio, 9 h; active compounds read low; strain lacks LuxN and CqsS sensors; 0 = neutral-control median; in the data active = activity change below about -75%, passing the limit was not always enough;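 note: luminescence divided by OD600 gain over 9 h not by final OD600 alone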
KCNQ1 block – blocks the human KCNQ1 potassium channel. CHO-K1 KCNQ1, FluxOR thallium flux fluorescence; active compounds read high. actives 1.3% (n = 310,000). B-score at 10 µM;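 active = compounds whose thallium flux B-score, printed positive for inhibition, exceeds three library SD while starting fluorescence stays within three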;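 note: channel opened by potassium depolarization with thallium stimulus after 20 min compound exposure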
KCNQ1 pot – potentiators or activators of human KCNQ1 potassium channel; actives 0.35% (n = 310,000); AID 2648; B-score at 10 µM; P51787; CHO-K1 KCNQ1, thallium flux FluxOR fluorescence; active compounds read high;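 active = fluorescence ratio B-score, a plate-corrected score, at least three library SD, with initial intensity B-score within 5 SD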
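assay system = CHO-K1 cells stably expressing KCNQ1 | medium = assay buffer, equal DMSO in all wells | timing = 37 °C overnight plating, 90-min dark dye load, 20-min compound pretreatment | measured by = kinetic FluxOR thallium fluorescence, 10-s 1-Hz baseline, 110-s post-stimulus read | measure = fluorescence change relative to baseline, converted to B score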
Numbers stand for hits; – = inactive; · = not tested or not shown.

SMILES	hERG protect	Cl transport mod	SUMO Mot1 rescue	AI-2 QS mod	KCNQ1 block	KCNQ1 pot
COc1ccc(-c2csc3ncnc(N4CCN(c5cccc(Cl)c5)CC4)c23)cc1	–	·	–	–	6	–
CN(c1ccc(C(=O)NCCSCc2ccc(Cl)cc2)cc1)S(=O)(=O)c1ccccc1	–	–	–	–	6	–
C=CCn1c(COc2ccc3c(c2)CCCC3)nnc1SCC(=O)Nc1cccc(SC)c1	–	·	–	–	9	–
COc1ccc(CNC(=O)C2CCC(=O)N(CCCN3CCCC3=O)C2)c(OC)c1 (stereo not drawn)	–	·	–	–	–	–
Cc1ccccc1C(=O)NCC(=O)OC(C)C(=O)NCc1ccco1 (stereo not drawn)	–	·	–	–	–	–
O=C(NNC(=O)c1ccncc1)Nc1ccc([N+](=O)[O-])cc1	–	–	–	–	7	–
C=CCc1cccc2cc(C(=O)Nc3cccc(C(=O)O)c3)c(=O)oc12	–	–	–	–	–	–
O=C(Nc1ccc(F)cc1F)c1ccc2ncsc2c1	–	·	335	–	–	–
O=C(CCSc1ccccc1)Nc1ccc(S(=O)(=O)Nc2ncccn2)cc1	–	–	–	-79.2	–	–
CCCCCC(=O)O[C@]1(C(C)=O)CC[C@H]2[C@@H]3CCC4=CC(=O)CC[C@]4(C)[C@H]3CC[C@@]21C	–	–	–	–	12	–
COc1cc(C(=S)N2CCOCC2)cc(OC)c1OC(=O)c1ccc(F)cc1	–	·	–	–	–	–
CC1CC2=C(NC(=S)NC2c2ccccc2F)/C(=C/c2ccccc2F)C1 (stereo not drawn)	–	–	–	–	6	–
O=c1c(O)c(-c2cc(O)c(O)c(O)c2)oc2cc(O)cc(O)c12	·	·	265	·	·	·
COc1cccc(COc2cc3ccccc3nc2C)c1	–	–	–	-89.1	–	–
Cc1ccc(C)c(NC(=O)CSc2nnc(-c3ccco3)o2)c1	–	–	–	–	–	–
Cc1sc2ncnc(N3CCC(C)CC3)c2c1C	–	–	–	–	–	–
Cc1cc2ccccn2c1C(=O)c1cccc([N+](=O)[O-])c1	–	–	–	–	–	–
Cc1sc2c(c1C)CN(C1CC(C)(C)NC(C)(C)C1)CN2C(=O)c1ccco1	·	–	–	·	·	·
COc1cc2c(cc1OC)C(c1cccc([N+](=O)[O-])c1)N(C(=O)c1ccc(F)cc1)CC2 (stereo not drawn)	–	·	–	–	11	–
CC(=O)c1ccc(-n2nncc2-c2ccc([N+](=O)[O-])cc2)cc1	5.5	–	–	–	–	–
COc1ccc(NC(=O)CN(C)C(=O)c2c(-c3ccccc3Cl)noc2C)cc1	–	·	–	–	–	–
O=C(O)CC(Sc1n[nH]c(=S)s1)C(=O)O (stereo not drawn)	–	–	–	–	–	–
CN(C)c1ccc(/C=N/NS(=O)(=O)c2ccc(Br)cc2)cc1	–	–	·	-92	–	–
CC(C)COn1c(=S)[nH]c2ccccc2c1=O	–	49	·	–	–	8
CSc1nc(N(C)NC(=O)c2ccc(Cl)cc2)c2ccccc2n1	–	·	334	–	–	–
SMILES	hERG protect	Cl transport mod	SUMO Mot1 rescue	AI-2 QS mod	KCNQ1 block	KCNQ1 pot
Cc1ccc2[nH]c(O)c(N=Nc3nc4ccccc4s3)c2c1	–	40	–	–	–	–
O=C(O)c1cc(-c2ccc(/C=N/Nc3ccc(Cl)cc3)o2)ccc1Cl	–	–	304	–	–	–
O=C(O)CN1C(=O)C(=O)N(Cc2ccc(Cl)c(Cl)c2)C1=O	–	·	–	–	–	–
O=c1c2cc(F)ccc2[nH]c(=S)n1Cc1ccc(F)cc1	–	·	–	–	–	–
NNC(=O)c1ccc(NS(=O)(=O)c2ccc(Br)cc2)cc1	–	–	–	–	–	–
COc1cccc(C(=O)N2CCC(C(=O)NCc3ccco3)CC2)c1	–	·	–	–	–	–
CC(/C=C1\SC(=S)N(NS(=O)(=O)c2ccccc2)C1=O)=C\c1ccccc1	10	–	–	–	–	14
CN(CC(=O)Nc1c(Cl)cccc1Cl)C(=O)c1ccc2nc[nH]c2c1	–	·	–	–	–	–
COc1ccccc1-c1cn[nH]c1-c1ccc(OCc2ccc(F)cc2)cc1O	–	–	–	–	6	–
O=C(NNC(=O)c1ccccc1OCc1ccccc1Cl)c1csc(N2CCOCC2)n1	–	·	–	–	–	–
COc1cc2c(cc1OC)C(c1cccc([N+](=O)[O-])c1)N(C(=O)CCC(=O)O)CC2 (stereo not drawn)	–	·	–	–	–	–
CC(=O)c1ccc(OCc2cc(C(=O)N3CCC(Oc4ccccc4C)CC3)no2)cc1	–	·	–	–	–	–
CC1CCN(c2ccccc2NC(=S)NC(=O)c2ccco2)CC1	–	15	–	–	–	–
CC(C)Oc1ccc(CCNC(=O)CC2C(=O)NCCN2C)cc1 (stereo not drawn)	–	–	–	–	–	–
Cc1ccc(OCCN2C(=O)c3ccccc3C2=O)c([N+](=O)[O-])c1	–	–	–	–	–	9
OC(COC(c1ccccc1)c1ccccc1)CN1CCCCC1 (stereo not drawn)	6.4	·	–	–	–	–
COc1cc(-c2nnc(CSc3nnc(Nc4ccc(Oc5ccccc5)cc4)s3)o2)cc(OC)c1OC	–	–	–	–	–	–
COC(=O)c1ccc(CNS(=O)(=O)c2ccc3ccccc3c2)cc1	–	·	330	–	–	–
CCC(C)Sc1cccc(-c2nc3ccc(C)cn3c2NC2CCCCC2)c1 (stereo not drawn)	–	·	340.7	–	–	–
O=C(NC(=S)N1CCN(c2ccc([N+](=O)[O-])cc2)CC1)c1ccccc1Cl	–	–	–	–	–	–
Cc1ccc(C)c2sc(NC(=O)C3CC3)nc12	–	·	–	–	–	–
CCN(CC)CCNC(=O)c1ccc(NC(=O)c2cn(-c3ccc(F)cc3)nc2-c2cccc(OC)c2)cc1	–	·	–	·	11	–
Cc1nc([N+](=O)[O-])c(C(=O)OCc2cccc(Br)c2)n1C	–	–	–	–	–	–
CCOC(=O)c1ccc(NC(=O)Cn2ncc(Cl)c(Cl)c2=O)cc1	–	–	–	-95.6	–	–
O=C(NCc1ccc2c(c1)OCO2)c1cc(COc2c(F)cccc2F)on1	–	·	–	–	–	–
O=C(O)c1ccccc1/C=N/NC(=O)C1CCCC1	–	·	–	–	–	–
CC(C(=O)N(C)Cc1ccccc1)N1CCN(C/C=C/c2ccccc2)CC1 (stereo not drawn)	–	–	282	–	–	–
COC(=O)C1=C(C)NC(C)=C(C(=O)O[C@@H]2CCCN(Cc3ccccc3)C2)[C@@H]1c1cccc([N+](=O)[O-])c1	–	·	–	–	7	–
